{"source": "ChEMBL document CHEMBL5136969", "about": "“A niclosamide-tobramycin hybrid adjuvant potentiates cefiderocol against P. aeruginosa” (2021)", "key": {"Pseudomonas aeruginosa [1]": {"tested_on": "Pseudomonas aeruginosa", "assay": "Potentiation of moxifloxacin-induced antibiotic activity against Pseudomonas aeruginosa PAO1 assessed as MIC fold reduction at 8 ug/ml after 18 hrs by microbroth dilution method", "type": "functional", "conditions": "dose 8 µg/ml"}, "Acinetobacter baumannii [2]": {"tested_on": "Acinetobacter baumannii", "assay": "Potentiation of niclosamide-induced antibiotic activity against Acinetobacter baumannii ATCC 17978 assessed as MIC fold reduction at 8 ug/ml after 18 hrs by microbroth dilution method", "type": "functional", "conditions": "dose 8 µg/ml"}, "Escherichia coli [3]": {"tested_on": "Escherichia coli", "assay": "Potentiation of niclosamide-induced antibiotic activity against Escherichia coli ATCC 25922 assessed as MIC fold reduction at 8 ug/ml after 18 hrs by microbroth dilution method", "type": "functional", "conditions": "dose 8 µg/ml"}, "Acinetobacter baumannii [4]": {"tested_on": "Acinetobacter baumannii", "assay": "Potentiation of cefotaxime-induced antibiotic activity against Acinetobacter baumannii ATCC 17978 assessed as MIC fold reduction at 8 ug/ml after 18 hrs by microbroth dilution method", "type": "functional", "conditions": "dose 8 µg/ml", "method_in_brief": "(§1)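 Initial screen in MHB using a fixed 8 μg mL−1 of adjuvant combined with each antibiotic under 2-fold dilution. Broth microdilution used about 5 × 10^5 CFU/mL at 37 °C for 18 h, with visible turbidity read and confirmed at 590 nm. Fold-potentiation = antibiotic MIC alone ÷ antibiotic MIC with adjuvant.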"}, "Escherichia coli [5]": {"tested_on": "Escherichia coli", "assay": "Potentiation of cefiderocol-induced antibiotic activity against Escherichia coli ATCC 25922 assessed as MIC fold reduction at 8 ug/ml after 18 hrs by microbroth dilution method", "type": "functional", "conditions": "dose 8 µg/ml", "method_in_brief": "as §1"}, "Pseudomonas aeruginosa [6]": {"tested_on": "Pseudomonas aeruginosa", "assay": "Potentiation of ceftolozane-induced antibiotic activity against Pseudomonas aeruginosa PAO1 assessed as MIC fold reduction at 8 ug/ml after 18 hrs by microbroth dilution method", "type": "functional", "conditions": "dose 8 µg/ml", "method_in_brief": "(§2)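 Adjuvant held at a fixed 8 μg/mL while the antibiotic was 2-fold serially diluted in Mueller-Hinton broth (MHB), per CLSI microbroth dilution. Overnight cultures were adjusted in saline to 0.5 McFarland, then diluted 1:50 in MHB to about 5 × 10^5 CFU/mL final, and incubated 18 h at 37 °C. MIC was the lowest concentration with no visible turbidity, confirmed at 590 nm. Fold potentiation = MIC alone / MIC with adjuvant.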"}, "Acinetobacter baumannii [7]": {"tested_on": "Acinetobacter baumannii", "assay": "Potentiation of doxycycline-induced antibiotic activity against Acinetobacter baumannii ATCC 17978 assessed as MIC fold reduction at 8 ug/ml after 18 hrs by microbroth dilution method", "type": "functional", "conditions": "dose 8 µg/ml", "method_in_brief": "as §2"}, "Escherichia coli [8]": {"tested_on": "Escherichia coli", "assay": "Potentiation of chloamphenicol-induced antibiotic activity against Escherichia coli ATCC 25922 assessed as MIC fold reduction at 8 ug/ml after 18 hrs by microbroth dilution method", "type": "functional", "conditions": "dose 8 µg/ml", "method_in_brief": "as §2"}, "Pseudomonas aeruginosa [9]": {"tested_on": "Pseudomonas aeruginosa", "assay": "Potentiation of novobiocin-induced antibiotic activity against Pseudomonas aeruginosa PAO1 assessed as MIC fold reduction at 8 ug/ml after 18 hrs by microbroth dilution method", "type": "functional", "conditions": "dose 8 µg/ml"}, "Escherichia coli [10]": {"tested_on": "Escherichia coli", "assay": "Potentiation of novobiocin-induced antibiotic activity against Escherichia coli ATCC 25922 assessed as MIC fold reduction at 8 ug/ml after 18 hrs by microbroth dilution method", "type": "functional", "conditions": "dose 8 µg/ml"}, "Acinetobacter baumannii [11]": {"tested_on": "Acinetobacter baumannii", "assay": "Potentiation of cindamycin-induced antibiotic activity against Acinetobacter baumannii ATCC 17978 assessed as MIC fold reduction at 8 ug/ml after 18 hrs by microbroth dilution method", "type": "functional", "conditions": "dose 8 µg/ml", "method_in_brief": "as §2"}, "Pseudomonas aeruginosa [12]": {"tested_on": "Pseudomonas aeruginosa", "assay": "Potentiation of cefotaxime-induced antibiotic activity against […] Pseudomonas aeruginosa PAO1 assessed as MIC fold reduction at 8 ug/ml after 18 hrs by microbroth dilution method", "type": "functional, organism-based", "conditions": "dose 8.0 µg/ml", "method_in_brief": "as §2"}, "Pseudomonas aeruginosa [13]": {"tested_on": "Pseudomonas aeruginosa", "assay": "Potentiation of ceftazidime-induced antibiotic activity against […] Pseudomonas aeruginosa PAO1 assessed as MIC fold reduction at 8 ug/ml after 18 hrs by microbroth dilution method", "type": "functional, organism-based", "conditions": "dose 8.0 µg/ml", "method_in_brief": "as §2"}, "Pseudomonas aeruginosa [14]": {"tested_on": "Pseudomonas aeruginosa", "assay": "Potentiation of ceftolozane-induced antibiotic activity against […] Pseudomonas aeruginosa PAO1 assessed as MIC fold reduction at 8 ug/ml after 18 hrs by microbroth dilution method", "type": "functional, organism-based", "conditions": "dose 8.0 µg/ml", "method_in_brief": "as §2"}, "Pseudomonas aeruginosa [15]": {"tested_on": "Pseudomonas aeruginosa", "assay": "Potentiation of ceftolozane-induced antibiotic activity against MDR clinical isolate Pseudomonas aeruginosa PA259 assessed as MIC fold reduction at 8 ug/ml after 18 hrs by microbroth dilution method", "type": "functional, organism-based", "conditions": "dose 8.0 µg/ml", "method_in_brief": "as §2"}, "Pseudomonas aeruginosa [16]": {"tested_on": "Pseudomonas aeruginosa", "assay": "Potentiation of ceftolozane-induced antibiotic activity against MDR clinical isolate Pseudomonas aeruginosa PA264 assessed as MIC fold reduction at 8 ug/ml after 18 hrs by microbroth dilution method", "type": "functional, organism-based", "conditions": "dose 8.0 µg/ml", "method_in_brief": "as §2"}, "Pseudomonas aeruginosa [17]": {"tested_on": "Pseudomonas aeruginosa", "assay": "Antibacterial activity against MDR clinical isolate Pseudomonas aeruginosa PA100036 assessed as reduction in bacterial growth after 18 hrs by microbroth dilution method", "type": "functional", "method_in_brief": "(§3)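 Broth microdilution per CLSI in Mueller-Hinton broth (MHB). Overnight cultures were adjusted to 0.5 McFarland in saline, diluted 1:50 in MHB, and added at about 5 × 10^5 CFU/mL final to equal volumes of 2-fold serial dilutions of agent. Incubation was 18 h at 37 °C. MIC was the lowest concentration with no visible turbidity, confirmed by absorbance at 590 nm.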"}, "Pseudomonas aeruginosa [18]": {"tested_on": "Pseudomonas aeruginosa", "assay": "Antibacterial activity against MDR clinical isolate Pseudomonas aeruginosa PA101885 assessed as reduction in bacterial growth after 18 hrs by microbroth dilution method", "type": "functional", "method_in_brief": "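CLSI broth microdilution. Overnight cultures were adjusted in saline to 0.5 McFarland, diluted 1:50 in Mueller-Hinton broth (MHB), and inoculated at about 5 × 10^5 CFU/mL. Agents were 2-fold serially diluted in MHB, mixed 1:1 with inoculum, and held at 37 °C for 18 h. MIC was the lowest concentration with no visible turbidity, confirmed at 590 nm.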"}, "Pseudomonas aeruginosa [19]": {"tested_on": "Pseudomonas aeruginosa", "assay": "Antibacterial activity against colistin-resistant clinical isolate Pseudomonas aeruginosa PA114228 assessed as reduction in bacterial growth after 18 hrs by microbroth dilution method", "type": "functional", "method_in_brief": "as §3"}, "Pseudomonas aeruginosa [20]": {"tested_on": "Pseudomonas aeruginosa", "assay": "Antibacterial activity against MDR clinical isolate Pseudomonas aeruginosa PA262 assessed as potentiation of cefiderocol antibacterial activity by measuring FIC index after 18 hrs by microbroth dilution method", "type": "functional", "method_in_brief": "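Checkerboard in MHB. Cefiderocol was 2-fold serially diluted along one axis and the adjuvant along the other. Inoculum was prepared from 0.5 McFarland saline suspensions diluted 1:50 in MHB, giving about 5 × 10^5 CFU/mL final. Plates ran 18 h at 37 °C, with turbidity confirmed at 590 nm. FIC = combination MIC ÷ MIC alone for each agent, and FIC index = sum of both. Interpretation: ≤0.5 synergy, >0.5–4 additive, >4 antagonism.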"}, "Acinetobacter baumannii [21]": {"tested_on": "Acinetobacter baumannii", "assay": "Antibacterial activity against Acinetobacter baumannii LAC-4 assessed as reduction in bacterial growth after 18 hrs in presence of cefiderocol by microbroth dilution method", "type": "functional", "method_in_brief": "(§4)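 Checkerboard in Mueller-Hinton broth: cefiderocol 2-fold diluted on one axis, adjuvant 2-fold on the other. Overnight cultures were adjusted to 0.5 McFarland in saline, diluted 1:50 in MHB, and inoculated at about 5 × 10^5 CFU/mL. Incubation was 18 h at 37 °C. Turbidity was read visually and confirmed at 590 nm. FIC index = FIC of antibiotic + FIC of adjuvant; ≤0.5 synergy, >4 antagonism.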"}, "Klebsiella pneumoniae": {"tested_on": "Klebsiella pneumoniae", "assay": "Antibacterial activity against Klebsiella pneumoniae KP113250 assessed as reduction in bacterial growth after 18 hrs in presence of cefiderocol by microbroth dilution method", "type": "functional", "method_in_brief": "as §4"}, "Enterobacter cloacae": {"tested_on": "Enterobacter cloacae", "assay": "Antibacterial activity against Enterobacter cloacae 118564 assessed as potentiation of cefiderocol antibacterial activity by measuring FIC after 18 hrs by microbroth dilution method", "type": "functional", "method_in_brief": "as §4"}, "Pseudomonas aeruginosa [22]": {"tested_on": "Pseudomonas aeruginosa", "assay": "Potentiation of moxifloxacin-induced antibiotic activity against Pseudomonas aeruginosa PAO1 assessed as reduction in microbial growth at 8 ug/ml after 18 hrs by microbroth dilution method relative to control", "conditions": "PAO1, 18 h, read-out: GI"}}, "note": "Activity calls are given as the source filed them. No cut-off for these calls is given here.", "data": [{"smiles": "NC[C@H]1O[C@H](O[C@H]2[C@H](OCCCCc3cn(-c4ccc(NC(=O)c5cc(Cl)ccc5O)cc4)nn3)[C@@H](O[C@H]3O[C@H](CO)[C@@H](O)[C@H](N)[C@H]3O)[C@H](N)C[C@@H]2N)[C@H](N)C[C@@H]1O", "values": [{"measurement": "fold change (FC)", "setting": "Pseudomonas aeruginosa [1]", "value": 4}, {"measurement": "fold change (FC)", "setting": "Acinetobacter baumannii [2]", "value": 4}, {"measurement": "fold change (FC)", "setting": "Escherichia coli [3]", "value": 4}, {"measurement": "fold change (FC)", "setting": "Acinetobacter baumannii [4]", "value": 4}, {"measurement": "fold change (FC)", "setting": "Escherichia coli [5]", "value": 4}, {"measurement": "fold change (FC)", "setting": "Pseudomonas aeruginosa [6]", "value": 4}, {"measurement": "fold change (FC)", "setting": "Acinetobacter baumannii [7]", "value": 4}, {"measurement": "fold change (FC)", "setting": "Escherichia coli [8]", "value": 4}, {"measurement": "fold change (FC)", "setting": "Pseudomonas aeruginosa [9]", "value": 4}, {"measurement": "fold change (FC)", "setting": "Escherichia coli [10]", "value": 4}, {"measurement": "fold change (FC)", "setting": "Acinetobacter baumannii [11]", "value": 4}, {"measurement": "Activity", "setting": "Pseudomonas aeruginosa [12]", "value": "Active"}, {"measurement": "Activity", "setting": "Pseudomonas aeruginosa [13]", "value": "Active"}, {"measurement": "Activity", "setting": "Pseudomonas aeruginosa [14]", "value": "Active"}, {"measurement": "Activity", "setting": "Pseudomonas aeruginosa [15]", "value": "Active"}, {"measurement": "Activity", "setting": "Pseudomonas aeruginosa [16]", "value": "Active"}, {"measurement": "MIC", "setting": "Pseudomonas aeruginosa [17]", "value": "> 128", "unit": "µg/mL"}, {"measurement": "MIC", "setting": "Pseudomonas aeruginosa [18]", "value": "> 128", "unit": "µg/mL"}, {"measurement": "MIC", "setting": "Pseudomonas aeruginosa [19]", "value": 32, "unit": "µg/mL"}, {"measurement": "FIC", "setting": "Pseudomonas aeruginosa [20]", "value": 0.25}, {"measurement": "MIC", "setting": "Acinetobacter baumannii [21]", "value": 0.25, "unit": "µg/mL"}, {"measurement": "MIC", "setting": "Klebsiella pneumoniae", "value": 4, "unit": "µg/mL"}, {"measurement": "FIC", "setting": "Enterobacter cloacae", "value": 1}, {"measurement": "inhibition of growth at 8 µg/mL", "setting": "Pseudomonas aeruginosa [22]", "value": 100, "unit": "%"}]}]}
